Laboratory results as given in ChEMBL document CHEMBL1127020, “3-Quinolinecarboxamides. A series of novel orally-active antiherpetic agents” (1993).
Values after ≈ are worked out from the molar mass of the structure shown. Active and inactive are the calls of the source. No cut-off for these calls is given here.

Columns and labels:
Human alphaherpesvirus 2 [1] = assay: (§1) In vitro minimum inhibitory concentration against herpes simplex virus-2 (HSV-2) by plaque-reduction assay in vero cells; assay type: functional
Human alphaherpesvirus 2 [2] = assay: In vivo maximum tolerated dose against herpes simplex virus-2 (HSV-2) by oral administration in female mice; assay type: functional
Human alphaherpesvirus 2 [3] = assay: In vitro maximum tolerated level against herpes simplex virus-2 (HSV-2) by plaque-reduction assay in vero cells; assay type: functional
Human alphaherpesvirus 2 [4] = assay: Minimum effective dose against herpes simplex virus-2 (HSV-2) by oral administration in female mice.; assay type: functional, organism-based
In short: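 Swiss female ICR mice (13–15 g) infected intravaginally with HSV-2 (Curtis) at a dose set for 80% mortality. Compound suspended in 1% gum tragacanth/2% Tween 80, given intragastrically at serial 2-fold doses, 20 mice per dose, 2 h before infection then twice daily for 5 d. Mortality followed 14 d; MED = lowest dose with survival differing from placebo (Mantel-Cox, Breslow).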

Human alphaherpesvirus 2 [5] = assay: as §1; assay type: functional, organism-based
In short: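 Vero monolayers (2 days old, confluent; Hank's MEM + 5% inactivated FCS, 37 °C, 2% CO2) infected with ~80 PFU; after 1-h adsorption, overlay of M199/5% FCS with 1:150 human immune serum globulin plus serial 2-fold compound dilutions (1:200 from DMSO). 3 d incubation, glutaraldehyde fix, crystal violet stain, plaque count. MIC = lowest concentration giving 50% plaque reduction; mean of ≥2 experiments.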

Compound	MIC (Human alphaherpesvirus 2 [1])	MTD (Human alphaherpesvirus 2 [2])	MTL (Human alphaherpesvirus 2 [3])	MED (Human alphaherpesvirus 2 [4])	MIC (Human alphaherpesvirus 2 [5])
NC(=O)c1cn(C2CC2)c2cc(-c3ccncc3)ccc2c1=O	4 µg/mL (≈ 13.1 µM)	25 mg/kg	25 µg/mL	inactive	
CCn1cc(C(N)=O)c(=O)c2ccc(-c3cnc(C)s3)cc21			>100 µg/mL		inactive
CCn1c(N)c(C(N)=O)c(=O)c2ccc(-c3ccncc3)cc21	9 µg/mL (≈ 29.2 µM)	>100 mg/kg	>12.5 µg/mL		
CCn1cc(C2=NCCO2)c(=O)c2ccc(-c3ccncc3)cc21			12.5 µg/mL		inactive
CCn1cc(C(N)=O)c(=O)c2ccc(Cl)cc21			>100 µg/mL		inactive
CCn1cc(C(N)=O)c(=O)c2ccc(I)cc21			>100 µg/mL		inactive
NC(=O)c1cnc2cc(-c3ccncc3)ccc2c1O			12.5 µg/mL		inactive
CCn1cc(C(N)=O)c(=O)c2ccc(-c3ccccc3)cc21			50 µg/mL		inactive
Oc1nc2c(O)c3ccc(-c4ccncc4)cc3n(-c3ccc(F)cc3)c-2n1			>100 µg/mL		
CCn1cc(C(=O)N(C)C)c(=O)c2ccc(-c3ccncc3)cc21			>100 µg/mL		inactive
CCn1cc(C(=O)O)c(=O)c2ccc(-c3ccncc3)cc21 [ROSOXACIN]			>200 µg/mL		inactive
CCCCCn1cc(C(N)=O)c(=O)c2ccc(-c3ccncc3)cc21	4.8 µg/mL (≈ 14.3 µM)	50 mg/kg	6.25 µg/mL	inactive	
NC(=O)c1cn(CCO)c2cc(-c3ccncc3)ccc2c1=O			50 µg/mL		inactive
CCn1cc(C(N)=O)c(=O)c2ccc(-c3ccc(N)cc3)cc21			6.25 µg/mL		inactive
CCn1cc(C(N)=O)c(=O)c2ccc(F)cc21			50 µg/mL		inactive
NC(=O)c1cn(-c2ccc(F)cc2)c2cc(-c3ccccc3)ccc2c1=O	0.82 µg/mL (≈ 2.29 µM)	>200 mg/kg	12.5 µg/mL	inactive	
Cn1cc(C(N)=O)c(=O)c2ccc(-c3ccncc3)cc21	4.6 µg/mL (≈ 16.5 µM)	25 mg/kg	>25 µg/mL	inactive	
CC(C)(C)c1ccc(-n2cc(C(N)=O)c(=O)c3ccc(-c4ccncc4)cc32)cc1			>25 µg/mL		inactive
CCn1cc(C(=O)NCCN(C)C)c(=O)c2ccc(-c3ccncc3)cc21			>100 µg/mL		inactive
COc1ccc(-n2cc(C(N)=O)c(=O)c3ccc(-c4ccncc4)cc32)cc1	1.3 µg/mL (≈ 3.5 µM)	50 mg/kg	>25 µg/mL	inactive	
CCCCn1cc(C(N)=O)c(=O)c2ccc(-c3ccncc3)cc21	5.2 µg/mL (≈ 16.2 µM)	50 mg/kg	6.25 µg/mL	inactive	
CCn1cc(C(N)=O)c(=O)c2ccc(-c3ccc([N+](=O)[O-])cc3)cc21			>100 µg/mL		inactive
NC(=O)c1csc2cc(-c3ccncc3)ccc2c1=O			>100 µg/mL		inactive
CCn1cc(C(N)=O)c(=O)c2ccc(-c3ccccn3)cc21	14 µg/mL (≈ 47.7 µM)	100 mg/kg	25 µg/mL	inactive	
C=CCn1cc(C(N)=O)c(=O)c2ccc(-c3ccncc3)cc21	2.9 µg/mL (≈ 9.5 µM)	<50 mg/kg	6.25 µg/mL	inactive	
CCn1cc(C(N)=O)c(=O)c2ccc(N3CCN(C)CC3)cc21			50 µg/mL		inactive

Compound	MIC (Human alphaherpesvirus 2 [1])	MTD (Human alphaherpesvirus 2 [2])	MTL (Human alphaherpesvirus 2 [3])	MED (Human alphaherpesvirus 2 [4])	MIC (Human alphaherpesvirus 2 [5])
NC(=O)c1cn(-c2ccc(F)cc2F)c2cc(-c3ccncc3)ccc2c1=O	2.2 µg/mL (≈ 5.83 µM)	<25 mg/kg	3.1 µg/mL	inactive	
CCn1cc(C(N)=O)c(=O)c2ccc(-n3ccnc3)cc21			50 µg/mL		inactive
CCn1cc(C(N)=O)c(=O)c2ccccc21			50 µg/mL		inactive
CCCn1cc(C(N)=O)c(=O)c2ccc(-c3ccncc3)cc21			6.25 µg/mL		inactive
CCn1cc(C#N)c(=O)c2ccc(-c3ccncc3)cc21			100 µg/mL		inactive
CCn1cc(C(=O)NCCO)c(=O)c2ccc(-c3ccncc3)cc21			25 µg/mL		inactive
NC(=O)c1cn(-c2ccc(F)cc2)c2cc(Br)ccc2c1=O			6.25 µg/mL		inactive
CCn1cc(C(N)=O)c(=O)c2ccc(-c3cccnc3)cc21	12 µg/mL (≈ 40.9 µM)	100 mg/kg	50 µg/mL	inactive	
CCn1cc(C(N)=O)c(=O)c2ccc(-c3c(C)cncc3C)cc21	9.9 µg/mL (≈ 30.8 µM)	25 mg/kg	12.5 µg/mL	inactive	
CCn1cc(C(=O)NOC)c(=O)c2ccc(-c3ccncc3)cc21			25 µg/mL		inactive
CCn1c(C)c(C(N)=O)c(=O)c2ccc(-c3ccncc3)cc21			50 µg/mL		inactive
Cc1cc(-c2ccc3c(=O)c(C(N)=O)cn(-c4ccc(F)cc4)c3c2)sn1	0.25 µg/mL (≈ 0.659 µM)	>100 mg/kg	>100 µg/mL	inactive	
NC(=O)c1c(O)c2ccc(-c3ccncc3)cc2n2c1nc1ccccc12			0.4 µg/mL		
NC(=O)c1cn(Cc2ccc(Cl)c(Cl)c2)c2cc(-c3ccncc3)ccc2c1=O	1.7 µg/mL (≈ 4.01 µM)	>100 mg/kg	>100 µg/mL	inactive	
NC(=O)c1cn(-c2ccc(C(F)(F)F)cc2)c2cc(-c3ccncc3)ccc2c1=O	1 µg/mL (≈ 2.44 µM)	50 mg/kg	>100 µg/mL	inactive	
Cc1ccc(-n2cc(C(N)=O)c(=O)c3ccc(-c4ccncc4)cc32)cc1	0.63 µg/mL (≈ 1.77 µM)	50 mg/kg	>25 µg/mL	inactive	
CCC(=O)c1c(O)c2ccc(-c3ccncc3)cc2n(-c2ccc(F)cc2)c1=O	> 100 µg/mL				
Cc1ccc(-n2cc(C(N)=O)c(=O)c3ccc(-c4ccncc4)cc32)cc1C	1 µg/mL (≈ 2.71 µM)	>200 mg/kg	>100 µg/mL	inactive	
NC(=O)c1c(O)c2ccc(-c3ccncc3)cc2n(-c2ccc(F)cc2)c1=O	11 µg/mL (≈ 29.3 µM)		>100 µg/mL		
CCn1cc(C(N)=O)c(=O)c2ccc(-c3ccno3)cc21	5 µg/mL (≈ 17.6 µM)	>200 mg/kg	12.5 µg/mL	inactive	
CCn1cc(C(N)=O)c(=O)c2ccc(-c3cc(C)no3)cc21	12 µg/mL (≈ 40.4 µM)	>200 mg/kg	>100 µg/mL	inactive	
NC(=O)c1cn(-c2ccc(F)cc2)c2cc(Cl)ccc2c1=O			>12.5 µg/mL		inactive
CCn1cc(C2=NCCN2)c(=O)c2ccc(-c3ccncc3)cc21			>100 µg/mL		inactive
Cc1cc(-c2ccc3c(=O)c(C(N)=O)cn(-c4ccc(F)cc4)c3c2)on1	0.26 µg/mL (≈ 0.716 µM)	>200 mg/kg	>100 µg/mL	inactive	
CCn1cc(C(=O)NCCN)c(=O)c2ccc(-c3ccncc3)cc21			>100 µg/mL		inactive
